A selection: hits, their analogues and other compounds. The true share with any hit is near 7.1%.
HCT116 PTEN-null: suppresses growth of cells with PTEN deletion; 1.2% of 140,000 active; HCT116 PTEN-null viability, CellTiter-Glo, 60 h; active compounds read low; AID 827; viability, % at 10 µM;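 active means viability at or below a set limit, 4 SD under the median of all tested compounds, cut at about 3.7% in these data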;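 further: PTEN knockout HCT116 line with beta catenin targeted HCT116 as companion control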
H69AR growth 86K: growth inhibitors of human H69AR lung tumor cells. H69AR lung tumor viability, ATP luminescence, 72 h; active compounds read low. viability, % at 10 µM. 6% of 85,000 active;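 active means viability at or below 40%; inactive means viability above 40%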;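 further: multidrug resistant small cell line overexpressing MRP-1 efflux transporter; 100% = mean luminescence of untreated control wells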
HUVEC inhibit: inhibitors of human endothelial cell proliferation | HUVEC proliferation, CellTiter-Glo luminescence, 72 h; active compounds read low | viability, % at 10 µM (by protocol) | AID 648 | 1.1% of 86,000 active;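 active means viability at or below 30%; inactive means viability above 30%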;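 further: 100% = median luminescence of DMSO-only cell control wells on each plate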
HCT116 bCat-KO: beta-catenin-lacking colon tumor cell growth suppression; HCT116 beta-catenin knockout viability, CellTiter-Glo, 60 h; active compounds read low; viability, % at 10 µM; 1.5% of 140,000 active;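 active means viability at or under a set limit, the compound median less 4 SD, cut at about 6% in these data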;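 further: 0% = Hyamine 1622 control at 20 µM and 100% = untreated cell control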
Fibroblast inh: blocks proliferation of human lung fibroblasts; 1.1% of 85,000 active; AID 719; viability, % at 10 µM; LL 47 human lung fibroblast viability, ATP luminescence; active compounds read low;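 active means viability at or below 50% in the single dose screen; inactive means viability above 50%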;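 further: compound exposure lasted 72 h before the ATP readout; 100% = median luminescence of untreated cell-only wells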
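Times – overnight cell rest, 72 h compound treatment at 37 °C · Test system – human lung fibroblast line LL 47, low passage · Amount – 1,150 cells in each well · Controls – cell-only wells, no compound · Doses – 0.1% DMSO in all compound wells · Measured by – CellTiter-Glo luminescence · Buffer or medium – IMEM plus 15% FBS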
Cav3 T inh: human Cav3.2 channel inhibition, primary screen. O95180. Cav3.2-expressing cells, Fluo-4 calcium fluorescence FDSS; active compounds read low. B-score at 10 µM. 4% of 100,000 active. AID 449739;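 active means single-dose well whose peak fluorescence ratio is a statistical outlier from its plate by either plate-standardised score or position-corrected B-score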
Target sequence (O95180 whole entry, looked up): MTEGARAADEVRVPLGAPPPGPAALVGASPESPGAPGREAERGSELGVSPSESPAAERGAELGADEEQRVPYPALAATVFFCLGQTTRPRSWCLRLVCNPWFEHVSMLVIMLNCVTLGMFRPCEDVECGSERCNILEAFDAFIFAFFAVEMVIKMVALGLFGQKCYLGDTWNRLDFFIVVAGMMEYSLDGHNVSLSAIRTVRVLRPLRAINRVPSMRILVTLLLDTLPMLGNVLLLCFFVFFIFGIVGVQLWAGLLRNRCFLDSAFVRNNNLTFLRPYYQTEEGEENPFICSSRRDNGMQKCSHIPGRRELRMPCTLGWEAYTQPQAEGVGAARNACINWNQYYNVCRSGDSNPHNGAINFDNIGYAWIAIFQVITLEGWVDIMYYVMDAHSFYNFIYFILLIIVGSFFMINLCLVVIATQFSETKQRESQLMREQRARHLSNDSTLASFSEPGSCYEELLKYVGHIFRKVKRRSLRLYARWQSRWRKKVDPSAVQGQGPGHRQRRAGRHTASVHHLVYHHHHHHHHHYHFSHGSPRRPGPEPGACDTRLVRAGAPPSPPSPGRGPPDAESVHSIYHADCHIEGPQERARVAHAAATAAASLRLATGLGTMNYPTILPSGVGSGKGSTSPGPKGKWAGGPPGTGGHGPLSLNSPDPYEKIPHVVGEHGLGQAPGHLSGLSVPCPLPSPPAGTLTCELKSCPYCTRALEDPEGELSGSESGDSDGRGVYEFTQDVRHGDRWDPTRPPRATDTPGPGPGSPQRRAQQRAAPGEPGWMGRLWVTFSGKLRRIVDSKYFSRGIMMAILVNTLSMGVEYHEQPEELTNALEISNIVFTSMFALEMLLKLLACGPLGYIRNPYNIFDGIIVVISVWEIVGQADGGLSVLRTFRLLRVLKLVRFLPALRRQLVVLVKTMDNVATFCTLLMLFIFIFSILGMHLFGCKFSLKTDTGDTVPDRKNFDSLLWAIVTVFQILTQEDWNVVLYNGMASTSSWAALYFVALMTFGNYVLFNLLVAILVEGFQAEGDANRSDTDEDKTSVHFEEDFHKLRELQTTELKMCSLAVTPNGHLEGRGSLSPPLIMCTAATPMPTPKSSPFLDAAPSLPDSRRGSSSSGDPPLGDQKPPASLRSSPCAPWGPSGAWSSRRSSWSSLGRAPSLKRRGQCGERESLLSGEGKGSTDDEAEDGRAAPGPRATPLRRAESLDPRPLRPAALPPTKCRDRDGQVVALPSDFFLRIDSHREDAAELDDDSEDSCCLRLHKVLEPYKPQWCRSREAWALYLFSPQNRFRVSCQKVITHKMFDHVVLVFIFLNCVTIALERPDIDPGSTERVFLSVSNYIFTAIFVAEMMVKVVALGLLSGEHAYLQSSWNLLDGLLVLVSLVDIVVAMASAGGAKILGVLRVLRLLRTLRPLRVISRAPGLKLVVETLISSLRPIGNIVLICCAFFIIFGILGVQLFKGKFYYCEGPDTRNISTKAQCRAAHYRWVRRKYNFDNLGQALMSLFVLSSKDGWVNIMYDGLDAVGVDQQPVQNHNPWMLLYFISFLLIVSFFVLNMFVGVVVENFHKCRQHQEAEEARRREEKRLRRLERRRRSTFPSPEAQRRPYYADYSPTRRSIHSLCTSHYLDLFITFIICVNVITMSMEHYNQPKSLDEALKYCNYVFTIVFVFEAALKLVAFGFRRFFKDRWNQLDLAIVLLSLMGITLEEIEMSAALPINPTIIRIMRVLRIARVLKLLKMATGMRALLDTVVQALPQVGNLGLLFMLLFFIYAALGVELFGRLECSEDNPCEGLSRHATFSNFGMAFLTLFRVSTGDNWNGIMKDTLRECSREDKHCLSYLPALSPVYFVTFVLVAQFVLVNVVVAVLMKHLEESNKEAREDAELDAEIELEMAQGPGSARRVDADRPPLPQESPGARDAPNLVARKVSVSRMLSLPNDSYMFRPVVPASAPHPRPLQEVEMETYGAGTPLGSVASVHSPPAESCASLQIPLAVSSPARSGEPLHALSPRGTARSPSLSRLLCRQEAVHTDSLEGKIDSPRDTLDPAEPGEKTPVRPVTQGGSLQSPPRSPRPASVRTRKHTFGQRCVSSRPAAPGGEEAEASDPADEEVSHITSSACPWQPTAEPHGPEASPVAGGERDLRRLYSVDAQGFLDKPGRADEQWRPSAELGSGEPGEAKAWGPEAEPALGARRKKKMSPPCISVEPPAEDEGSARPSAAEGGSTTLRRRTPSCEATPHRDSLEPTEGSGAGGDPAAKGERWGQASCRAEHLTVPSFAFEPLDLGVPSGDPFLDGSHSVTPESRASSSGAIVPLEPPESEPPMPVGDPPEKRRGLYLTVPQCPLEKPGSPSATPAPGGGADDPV
An asterisk follows results filed as active; . = no result given.

SMILES	HCT116 PTEN-null	H69AR growth 86K	HUVEC inhibit	HCT116 bCat-KO	Fibroblast inh	Cav3 T inh
Cc1ccc(SCCNS(=O)(=O)c2ccc3c(c2)OCCO3)cc1	99	102	96	92	100	-6.9*
CCOC(=O)CN(C(=O)CSc1nnc2c(n1)[nH]c1ccc(F)cc12)c1ccccc1	75	63	74	77	87	-4.3*
Cc1ccsc1/C=N/NS(=O)(=O)c1ccc([N+](=O)[O-])cc1	97	.	.	93	.	.
Clc1cccc(/C=N/Nc2ncnc3ccccc23)c1	7	.	.	2.8*	.	-0.18
Cn1c(C(=O)N2CCCC(C(=O)NCc3ccc4c(c3)OCO4)C2)cc2sccc21 (stereo not drawn)	81	69	80	80	93	-2.6
CC(=O)NS(=O)(=O)c1ccc(N=c2ssc3c2-c2ccc(C)cc2NC3(C)C)cc1	96	.	.	94	.	.
Cc1cc(C(=O)CSc2n[nH]c(N)n2)c(C)n1-c1ccc(F)cc1	60	40*	94	44	94	-0.48
O=C(CSc1nnc(-c2cccnc2)n1-c1ccccc1)N1CCN(c2ccc(F)cc2)CC1	81	46	97	92	108	4*
Cc1cccc(-c2noc(CN(C(=O)C34CC5CC(CC(C5)C3)C4)C(C)C)n2)c1	80	76	85	66	88	-0.33
CSc1nnc(-c2cc[n+](C)cc2)n1CCO	103	.	.	102	.	.
COc1cc(C(=O)Nc2ccc(Br)cc2C(=O)c2cc(OC)c(OC)c(OC)c2)cc(OC)c1OC	36	.	.	32	.	0.24
COc1ccc(N=C2NN=C(c3c(C)[nH]c4ccccc34)CS2)cc1	5	.	.	3.8*	.	.
Cc1ccc(-n2nnnc2-c2cnc(N3CCCC3)nc2C(F)(F)F)cc1	68	.	.	80	.	-4.5*
CC(C)C(C)(C#N)NC(=O)CSc1nnc(-c2ccccc2)o1 (stereo not drawn)	106	91	101	99	103	-0.2
Cc1cccc(C)c1N(CC(O)Cn1c2ccccc2c2ccccc21)S(C)(=O)=O (stereo not drawn)	44	21*	66	50	86	-2.9
COc1ccc(-c2noc(CCC(=O)N(C)c3cccc(C)c3)n2)cc1	61	88	94	53	94	-5.8*
Cc1ccc(C(=O)N/C(=C\c2cccs2)C(=O)NCC2CCCO2)cc1C (stereo not drawn)	104	.	.	87	.	.
CC(Sc1ccc(Cl)cc1)C(=O)Nc1ccc2c(c1)OCO2 (stereo not drawn)	82	97	94	93	103	-5.8*
CC1(C)NC(C)(C)C(O)(C(N)=O)C1=O (stereo not drawn)	91	74	101	101	103	0.63
Nc1cc(-c2ccc(Cl)cc2)nn1S(=O)(=O)c1ccc(Cl)cc1	88	43	64	87	88	-0.44
Cc1c(C(=O)NCCC2=CCCCC2)oc2ccc(S(=O)(=O)N3CCOCC3)cc12	14	10*	53	26	62	-4.1*
Clc1ccc(Nc2nc(-c3ccncc3)cs2)cc1	.	85	72	.	91	0.93
Cc1ccc2nc(NC(=O)c3ccc(Cl)s3)sc2c1	80	20*	70	86	51	1.3
O=c1c2ccccc2c(-c2ccc(Cl)cc2)nn1-c1ccccc1	83	.	.	92	.	.
Cc1ccn2c(-c3n[nH]c(=S)n3C)c(C)nc2c1	101	.	.	91	.	.
SMILES	HCT116 PTEN-null	H69AR growth 86K	HUVEC inhibit	HCT116 bCat-KO	Fibroblast inh	Cav3 T inh
CC(C)Oc1cccc(-c2cc(C(=O)N3CCN(S(C)(=O)=O)CC3)c3ccccc3n2)c1	78	24*	89	88	97	-0.86
O=C(Nc1nn[nH]n1)C12CC3CC(CC(C3)C1)C2	101	90	90	98	97	0.97
COc1ccc(-n2c(Cc3cccn3C)nnc2SCC(=O)Nc2cccc(OC)c2)cc1	83	37*	93	97	95	-4.2*
COc1ccc(-c2nc(Cn3c(SCc4ccc(F)cc4)nc4ccncc43)c(C)o2)cc1OC	33	50	83	29	92	-1.1
CC1(C)C(=O)OC(C(=O)c2ccccc2)C2(CCCCC2)C1=O (stereo not drawn)	87	.	.	80	.	.
CCCN(N=Nc1cccc([N+](=O)[O-])c1)c1cccc([N+](=O)[O-])c1	76	74	106	76	104	-4.2*
Cc1ccc(S(=O)(=O)CC(=O)Nc2nc(-c3ccccc3)cs2)cc1	86	79	77	86	100	-7.2*
CCCCOc1ccc(C(C)NC(=O)C2CCCN(S(=O)(=O)CCC)C2)cc1 (stereo not drawn)	55	.	.	72	.	.
C=C(C)CNC(=S)N1CCNC(=O)C1CC(=O)OC (stereo not drawn)	101	.	.	97	.	.
C=CCn1c(O)c(N=Nc2nc3ccccc3c(=O)n2-c2ccccc2)c2ccccc21	59	.	.	61	.	.
CC1=C/C(=C\c2ccc3c(c2)OCO3)C(=O)S1	88	68	82	99	105	.
COn1c(C)c(C(C)=O)c2c3nonc3ccc21	87	33*	80	93	90	0.0012
Cc1ccnc(NS(=O)(=O)c2ccc(NC(=O)c3ccc(S(=O)(=O)N4CC(C)OC(C)C4)cc3)cc2)n1 (stereo not drawn)	98	.	.	101	.	.
CCC(=O)N1CCc2cc(S(=O)(=O)N(CC)c3cccc(C)c3)ccc21	86	89	104	65	94	0.28
CCSc1nccc(-c2nn(-c3ccc(C)cc3)ccc2=O)n1	22	18*	58	21	67	-0.46
CCOc1ccc(CCn2c(-c3ccco3)nc3ccccc3c2=O)cc1OCC	30	32*	57	32	78	.
CC1CCN(Cc2nnnn2-c2cccc([N+](=O)[O-])c2)CC1	88	.	.	90	.	.
CC(=O)Oc1cc2c(C(=O)NCCCN3CCOCC3)c(C)oc2c2ccccc12	1.4*	45	4.5*	0.9*	4.3*	0.86
COc1ccc2cc(CN(Cc3ccco3)Cc3nnnn3C3CCCCC3)c(=O)[nH]c2c1	78	47	98	85	91	-1.4
Cc1ccc(N(CC(=O)Nc2ccccc2C(=O)NCc2ccco2)S(=O)(=O)c2ccccc2)cc1C	94	.	.	89	.	-6*
COc1ccc(-c2nc(N)nc(C)c2Oc2ccccc2Br)c(O)c1	19	23*	80	25	75	-0.27
Cc1cc(-c2nsc(=O)o2)c(S(C)(=O)=O)s1	113	86	100	103	.	.
COc1cccc2c1C(=O)C=C(C)C2=O	2.9*	.	.	1.8*	.	.

Assay outcomes deposited in PubChem by several laboratories.
